Experimental data from ChEMBL document CHEMBL2346605, “4-Nerolidylcatechol and its synthetic analogues: antioxidant activity and toxicity evaluation” (Eur J Med Chem, 2013).
In brackets after ≈: the same amount, converted by molar mass. Activity calls are given as the source filed them. The calls are words filed in the database; no cut-off is given here.

Key:
[1] = test system: Erythrocyte; assay: Antioxidant activity against H2O2-induced oxidative stress in human erythrocyte membrane at 12.5 to 100 uM treated for 30 mins prior to H2O2 challenge measured after 3 hrs; assay type: functional, cell membranes
Summary of the method: (§1)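 Erythrocytes from blood-bank samples, washed in saline phosphate with 1 mM NaN3 at 4 °C, plasma and white cells removed. Preincubated with compound 30 min at 37 °C, then brought to 2% haematocrit in PBS. Stress induced by H2O2 (300 μM), 3 h at 37 °C. Absorbance read at 540 nm. Mean ± S.D. of three experiments in duplicate.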

[2] = Toxicity against human erythrocytes assessed as disruption of cell membrane after 1 hr by haemolytic assay; assay type: cell-based, Erythrocyte
Summary of the method: (§2)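 Erythrocytes from blood banks suspended as a 2% saline suspension. Incubated 1 h with compound (50–0.419 µg/mL). Triton X (5 mg/mL) used as positive control. Absorbance read at 450 nm. ANOVA with Tukey test, p < 0.05.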

[3] = Toxicity against human erythrocytes assessed as hemolytic rate after 1 hr by haemolytic assay; assay type: cell-based, Erythrocyte; conditions: read-out: Activity; summary of the method: as §2
[4] = test system: Radical scavenging activity; assay: Antioxidant activity assessed as DPPH radical scavenging activity after 30 mins; assay type: functional
Summary of the method: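 Compound (500–0.48 µg/mL) mixed with DPPH, held 30 min at 25 °C in the dark, absorbance read at 517 nm. AA% = 100 − [(ABS_T − ABS_B)×100/ABS_C], with a compound + ethanol blank and a DPPH + ethanol negative control.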

[5] = Toxicity against human erythrocytes assessed as hemolytic potential after 1 hr by haemolytic assay; assay type: cell-based, Erythrocyte; conditions: read-out: Activity; summary of the method: as §2
[6] = Pro-oxidant activity in H2O2-stimulated human erythrocyte membrane assessed as increase in hemolysis at >35 uM treated for 30 mins prior to H2O2 challenge measured after 3 hrs; assay type: ADME, cell-based; summary of the method: as §1
[7] = test system: Mus musculus; assay: Acute toxicity in Swiss mouse assessed as animal's death at 2000 mg/kg, po administered as single dose measured during 14 days after drug exposure; assay type: organism-based; design: dose 2000 mg/kg, route oral; conditions: in vivo, 336 h
Summary of the method: (§3)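 Female Swiss mice (eight weeks old, specific pathogen-free, kept at 22 °C with food and water ad libitum, acclimatised five days) were tested under OECD Test Guideline 423. Each received a single dose by oral gavage, n = 3. The starting dose came from the ICCVAM prediction model using 3T3 neutral red uptake IC50. Animals were observed individually during the first 30 min and periodically over 24 h, especially the first 4 h, then daily for 14 days.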

[8] = Acute toxicity in po dosed Swiss mouse administered as single dose measured for 14 days after drug exposure; assay type: organism-based; conditions: in vivo; summary of the method: as §3
[9] = Genotoxicity in human T lymphocytes assessed as proportion of cells without DNA damage at 50 uM after 1 hr by comet assay (reference value: 90%); assay type: toxicity, cell-based; conditions: t-cell
[10] = Genotoxicity in human T lymphocytes assessed as proportion of cells without DNA damage at 25 uM after 1 hr by comet assay (reference value: 90%); assay type: toxicity, cell-based; conditions: t-cell
[11] = Myelosuppressive activity against Swiss mouse CFU-GM cells assessed as inhibition of cell growth and differentiation after 7 days; assay type: cell-based; conditions: 168 h
Summary of the method: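 Swiss mouse bone marrow cells (1×10^5) in agar with 2× DMEM, mouse GM-CSF and bovine serum. Ethanolic compound solutions (534–4.17 μM) added, medium-only negative control. Incubated seven days, then CFU-GM colonies counted under 32× magnification. ANOVA.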

[12] = Genotoxicity in human T lymphocytes assessed as proportion of cells with DNA damage at 25 uM after 1 hr by comet assay (reference value: 10%); assay type: toxicity, cell-based; conditions: t-cell
[13] = Genotoxicity in human T lymphocytes assessed as proportion of cells with DNA damage at 50 uM after 1 hr by comet assay (reference value: 10%); assay type: toxicity, cell-based; conditions: t-cell
[14] = Genotoxicity in human T lymphocytes assessed as proportion of cells with DNA damage at 100 uM after 1 hr by comet assay (reference value: 10%); assay type: toxicity, cell-based; conditions: t-cell
[15] = Genotoxicity in human T lymphocytes assessed as proportion of cells without DNA damage at 100 uM after 1 hr by comet assay (reference value: 90%); assay type: toxicity, cell-based; conditions: t-cell
[16] = test system: Mus musculus; assay: Acute toxicity in Swiss mouse assessed as agitation at 2000 mg/kg, po administered as single dose measured during 14 days after drug exposure; assay type: organism-based; design: dose 2000 mg/kg, route oral; conditions: in vivo, 336 h; summary of the method: as §3
[17] = test system: Mus musculus; assay: Acute toxicity in Swiss mouse assessed as depression at 2000 mg/kg, po administered as single dose measured during 14 days after drug exposure; assay type: organism-based; design: dose 2000 mg/kg, route oral; conditions: in vivo, 336 h; summary of the method: as §3

Compound | Activity [1] | IC50 at 1 hr [2] [µg/mL] | hemolysis at 1 h [3] [%] | Activity [4] | hemolysis at 1 h [5] [%] | Activity [6] | Activity [7] | LD50 at 336 h [8] [mg/kg] | Activity [9] [%] | Activity [10] [%] | IC50 [11] [µM] | Activity [12] [%] | Activity [13] [%] | Activity [14] [%] | Activity [15] [%] | Activity [16] | Activity [17]
CC(C)=CCC/C(C)=C/CN(c1ccc(O)cc1)S(C)(=O)=O | Active | < 0.419 | < 5 | – | – | – | – | – | – | – | – | – | – | – | – | – | –
CC(C)=CCC/C(C)=C/CNc1ccc2c(c1)OCO2 | Active | 18.3 (≈ 67.1 µM) | < 5 | Active | – | – | – | – | – | – | – | – | – | – | – | – | –
CC(C)=CCC/C(C)=C/CNc1ccccc1 | Active | < 0.419 | < 5 | Active | – | – | – | – | – | – | – | – | – | – | – | – | –
CC(C)=CCC/C(C)=C/CNc1cc(C)nn1C | – | 1.76 (≈ 7.11 µM) | > 5 | Active | 75 | Toxic | – | – | – | – | – | – | – | – | – | – | –
CC(C)=CCC/C(C)=C/CNc1ccc(O)cc1 | Active | < 0.419 | < 5 | Active | – | – | Non-toxic | > 2000 | 72 | 78 | 460 | 22 | 28 | 30 | 70 | Toxic | Toxic
